The values below come from ChEMBL document CHEMBL3997850 (ACS Med Chem Lett, 2017).

The term half-life denotes how long it takes for the measured level to halve. Usually AUC stands for the area under the concentration-time curve, a measure of exposure.

The nature of series [1]: Volume of distribution at steady state in beagle dog at 5 mg/kg, iv or 10 mg/kg, po by LC/MS/MS analysis. In kind it is ADME, organism-based, Canis lupus familiaris. The note with it: in vivo, read-out: Vdss. In short, it runs like this:
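Male beagle dogs dosed 5 mg/kg IV in 10% DMAC in saline or 10 mg/kg oral in 5% DMAC in 0.5% methylcellulose. EDTA blood taken from pre-dose to 24 h and spun to plasma. Plasma proteins precipitated with acetonitrile, then LC/MS/MS (linear 2–10000 nM, 0.1 mL plasma). Parameters derived by non-compartmental analysis.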

The nature of series [2]: Half life in rat at 5 mg/kg, po by LC/MS/MS analysis. In kind it is ADME, organism-based. The note with it: in vivo. In short, it runs like this:
(§1)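 Male rats, 5 mg/kg IV in 10% DMAC/saline or 5 mg/kg oral in 0.5% aqueous methylcellulose. Plasma (EDTA) sampled pre-dose to 24 h. Quantified by acetonitrile precipitation and LC/MS/MS (2–10000 nM range, 0.1 mL). Non-compartmental analysis of concentration–time data.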

Series [3] relates to Liver. Description: Intrinsic clearance in rat hepatic S9 fraction at 5 uM in presence of UDPGA measured over 30 mins by LC/MS analysis. In kind it is ADME. The note with it: s9, 0.5 h.
Series [4] addresses Voltage-gated inwardly rectifying potassium channel KCNH2 (Homo sapiens, UniProt Q12809). Put plainly: Inhibition of human ERG by patch clamp method. On the technique in general: Patch clamp records ionic current or voltage across a cell membrane.
The subject of series [5] is Mus musculus. Description: Toxicity in mouse up to 2000 mg/kg/day after 28 days by histopathology test. In kind it is organism-based. The note with it: in vivo, 672 h.
A further series has as its system Rattus norvegicus. Put plainly: AUC in rat at 5 mg/kg, iv or 5 mg/kg, po by LC/MS/MS analysis. In kind it is ADME, organism-based. The note with it: in vivo. In short, it runs like this: as §1
Series [6] relates to Mus musculus. Put plainly: Toxicity in mouse assessed as change in body weight up to 2000 mg/kg/day after 28 days. In kind it is organism-based. The note with it: in vivo, 672 h.
In series [7] the test system is Canis familiaris. Description: Toxicity in dog assessed as effect on food consumption up to 500 mg/kg/day after 28 days. In kind it is organism-based, Canis lupus familiaris. The note with it: in vivo, 672 h.
The next series deals with T1, Cytochrome P450 1A2 (Homo sapiens, UniProt P05177).
T1 sequence (P05177 whole entry): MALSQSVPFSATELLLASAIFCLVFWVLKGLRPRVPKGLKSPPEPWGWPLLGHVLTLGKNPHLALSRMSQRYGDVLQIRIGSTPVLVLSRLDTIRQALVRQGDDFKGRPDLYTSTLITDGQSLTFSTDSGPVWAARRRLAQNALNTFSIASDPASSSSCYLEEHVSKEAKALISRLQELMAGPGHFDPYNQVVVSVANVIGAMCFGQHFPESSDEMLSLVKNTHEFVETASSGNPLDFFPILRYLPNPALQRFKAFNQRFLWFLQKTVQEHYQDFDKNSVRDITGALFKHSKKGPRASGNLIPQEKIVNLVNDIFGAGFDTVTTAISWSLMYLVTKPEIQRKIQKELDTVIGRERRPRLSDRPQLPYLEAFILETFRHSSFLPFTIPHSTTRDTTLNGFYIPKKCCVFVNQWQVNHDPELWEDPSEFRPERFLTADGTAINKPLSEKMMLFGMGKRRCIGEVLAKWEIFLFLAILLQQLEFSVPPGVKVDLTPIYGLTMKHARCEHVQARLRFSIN
Description: Inhibition of recombinant human CYP1A2 assessed as decrease in hydroxylation of 7-benzyloxy-4-trifluoromethyl-coumarin by fluorescence assay. In kind it is ADME. As to conditions: recombinant enzyme; call rule not given here. Put shortly: (§2)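 Recombinant human CYP1A2 or CYP3A4 with 7-benzyloxy-4-trifluoromethyl-coumarin at Km concentration; hydroxylation read by fluorescence. Inhibitor tested at 0–25 µM.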

Series [8] can be described thus: AUC in mouse CT26 cells allografted immunocompetent Balb/c mouse model at 30 mg/kg, po by LC/MS/MS analysis. In kind it is ADME, organism-based. The note with it: in vivo.
The test system of series [9] is Canis familiaris. Put plainly: Toxicity in dog up to 500 mg/kg/day after 28 days by clinical pathology test. In kind it is organism-based, Canis lupus familiaris. As to conditions: in vivo, 672 h.
Series [10] can be described thus: Half life in cynomolgus monkey at 4 mg/kg, iv by LC/MS/MS analysis. In kind it is ADME, organism-based, Macaca fascicularis. As to conditions: in vivo. Put shortly:
(§3)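 Male cynomolgus monkeys given 4 mg/kg IV (5% DMAC, 40% propylene glycol in saline) or 10 mg/kg orally (0.5% methylcellulose). EDTA plasma collected pre-dose through 24 h. Acetonitrile protein precipitation, then LC/MS/MS quantification, linear 2–10000 nM. PK parameters by standard non-compartmental methods.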

Series [11] deals with Canis familiaris. Put plainly: Toxicity in dog up to 500 mg/kg/day after 28 days by histopathology test. The note with it: in vivo, 672 h. In kind it is organism-based, Canis lupus familiaris.
The nature of series [12]: Volume of distribution at steady state in cynomolgus monkey at 4 mg/kg, iv or 10 mg/kg, po by LC/MS/MS analysis. In kind it is ADME, organism-based, Macaca fascicularis. As to conditions: in vivo, read-out: Vdss. In short, it runs like this: as §3
Another series addresses T2, Cytochrome P450 2C8 (Homo sapiens, UniProt P10632).
T2 sequence (P10632 whole entry): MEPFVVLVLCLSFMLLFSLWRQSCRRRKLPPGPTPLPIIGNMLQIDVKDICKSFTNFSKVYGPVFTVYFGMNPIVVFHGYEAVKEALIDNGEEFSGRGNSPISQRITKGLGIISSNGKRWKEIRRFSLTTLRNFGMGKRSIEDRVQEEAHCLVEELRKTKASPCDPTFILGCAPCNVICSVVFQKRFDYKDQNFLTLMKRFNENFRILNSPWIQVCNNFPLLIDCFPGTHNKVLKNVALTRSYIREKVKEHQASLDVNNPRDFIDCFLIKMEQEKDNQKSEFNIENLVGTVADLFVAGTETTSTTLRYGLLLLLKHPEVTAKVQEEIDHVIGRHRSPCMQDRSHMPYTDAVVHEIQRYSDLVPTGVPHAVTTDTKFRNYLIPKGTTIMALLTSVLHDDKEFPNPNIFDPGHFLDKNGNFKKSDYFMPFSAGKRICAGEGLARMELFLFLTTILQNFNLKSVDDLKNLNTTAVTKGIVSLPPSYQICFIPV
Description: Inhibition of recombinant human CYP2C8 assessed as decrease in conversion of dibenzylfluoresein to fluorescein by fluorimetric method. In kind it is ADME. As to conditions: recombinant enzyme. Put shortly:
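Recombinant human CYP2C8; dibenzylfluorescein at Km concentration converted to fluorescein, measured fluorimetrically. Inhibitor range 0–25 µM.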

Another series concerns the target Cytochrome P450 2D6 (Homo sapiens, UniProt P10635). Description: Inhibition of recombinant human CYP2D6 assessed as decrease in hydroxylation of 7-methoxy-4-methylcoumarin by fluorimetric method. In kind it is ADME. As to conditions: recombinant enzyme. Put shortly:
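Recombinant human isozymes with substrate at Km concentration: CYP2C9 with 7-methoxy-4-(trifluoromethyl)coumarin, CYP2D6 with 7-methoxy-4-methylcoumarin. Hydroxylation read fluorimetrically, inhibitor 0–25 µM.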

Series [13] in a line: Clearance in cynomolgus monkey at 4 mg/kg, iv or 10 mg/kg, po by LC/MS/MS analysis. As to conditions: in vivo. In kind it is ADME, organism-based, Macaca fascicularis. Put shortly:
as §3

Series [14] in a line: Half life in cynomolgus monkey at 10 mg/kg, po by LC/MS/MS analysis. The note with it: in vivo. In kind it is ADME, organism-based, Macaca fascicularis. In short, it runs like this: as §3
Series [15] deals with Liver. Description: Intrinsic clearance in rat hepatic S9 fraction at 5 uM in presence of UDPGA/NADPH measured over 30 mins by LC/MS analysis. As to conditions: s9, 0.5 h. In kind it is ADME, tissue-based. Put shortly:
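Rat hepatic S9 (2 mg/mL protein) with compound 5 µM, 50 mM Tris-HCl pH 7.5, 8 mM MgCl2, 2 mM NADPH, 2 mM UDPGA, 12.7 µM alamethicin, 37 °C. Reaction started with S9. Aliquots taken over 0–30 min, quenched with acetonitrile, analyzed by LC/MS.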

The target in the next series is Cytochrome P450 3A4 (Homo sapiens, UniProt P08684). Description: Inhibition of recombinant human CYP3A4 assessed as decrease in hydroxylation of 7-benzyloxy-4-trifluoromethyl-coumarin by fluorescence assay. In kind it is ADME. The note with it: recombinant enzyme. In short, it runs like this:
as §2

Sequence of Cytochrome P450 3A4 (P08684 whole entry): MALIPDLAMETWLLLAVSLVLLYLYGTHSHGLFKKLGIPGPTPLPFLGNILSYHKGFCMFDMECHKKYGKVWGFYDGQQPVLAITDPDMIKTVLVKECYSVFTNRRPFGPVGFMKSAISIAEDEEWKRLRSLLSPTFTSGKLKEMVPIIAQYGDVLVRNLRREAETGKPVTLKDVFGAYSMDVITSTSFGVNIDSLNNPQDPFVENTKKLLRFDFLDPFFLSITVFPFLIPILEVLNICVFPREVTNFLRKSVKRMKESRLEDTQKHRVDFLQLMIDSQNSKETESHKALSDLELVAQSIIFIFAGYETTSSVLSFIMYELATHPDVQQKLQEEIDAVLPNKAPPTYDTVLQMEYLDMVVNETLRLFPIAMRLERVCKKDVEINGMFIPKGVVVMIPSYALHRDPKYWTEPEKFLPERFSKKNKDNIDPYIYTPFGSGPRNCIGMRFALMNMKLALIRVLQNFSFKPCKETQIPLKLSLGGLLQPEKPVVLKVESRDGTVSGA
Sequence of Cytochrome P450 2D6 (P10635 whole entry): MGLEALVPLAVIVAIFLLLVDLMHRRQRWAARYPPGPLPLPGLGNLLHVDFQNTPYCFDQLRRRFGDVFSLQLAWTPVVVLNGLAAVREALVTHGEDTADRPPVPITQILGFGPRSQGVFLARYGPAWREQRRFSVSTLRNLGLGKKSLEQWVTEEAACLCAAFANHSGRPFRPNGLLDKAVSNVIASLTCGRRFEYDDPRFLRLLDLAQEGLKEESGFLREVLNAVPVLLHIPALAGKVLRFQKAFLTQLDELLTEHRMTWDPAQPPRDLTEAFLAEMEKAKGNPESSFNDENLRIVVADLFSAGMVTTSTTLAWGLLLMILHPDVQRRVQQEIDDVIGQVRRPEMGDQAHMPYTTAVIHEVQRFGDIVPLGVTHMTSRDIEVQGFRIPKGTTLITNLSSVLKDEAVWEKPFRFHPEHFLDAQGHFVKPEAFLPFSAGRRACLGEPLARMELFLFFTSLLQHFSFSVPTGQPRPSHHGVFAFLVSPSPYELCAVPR
Sequence of Voltage-gated inwardly rectifying potassium channel KCNH2 (Q12809 whole entry): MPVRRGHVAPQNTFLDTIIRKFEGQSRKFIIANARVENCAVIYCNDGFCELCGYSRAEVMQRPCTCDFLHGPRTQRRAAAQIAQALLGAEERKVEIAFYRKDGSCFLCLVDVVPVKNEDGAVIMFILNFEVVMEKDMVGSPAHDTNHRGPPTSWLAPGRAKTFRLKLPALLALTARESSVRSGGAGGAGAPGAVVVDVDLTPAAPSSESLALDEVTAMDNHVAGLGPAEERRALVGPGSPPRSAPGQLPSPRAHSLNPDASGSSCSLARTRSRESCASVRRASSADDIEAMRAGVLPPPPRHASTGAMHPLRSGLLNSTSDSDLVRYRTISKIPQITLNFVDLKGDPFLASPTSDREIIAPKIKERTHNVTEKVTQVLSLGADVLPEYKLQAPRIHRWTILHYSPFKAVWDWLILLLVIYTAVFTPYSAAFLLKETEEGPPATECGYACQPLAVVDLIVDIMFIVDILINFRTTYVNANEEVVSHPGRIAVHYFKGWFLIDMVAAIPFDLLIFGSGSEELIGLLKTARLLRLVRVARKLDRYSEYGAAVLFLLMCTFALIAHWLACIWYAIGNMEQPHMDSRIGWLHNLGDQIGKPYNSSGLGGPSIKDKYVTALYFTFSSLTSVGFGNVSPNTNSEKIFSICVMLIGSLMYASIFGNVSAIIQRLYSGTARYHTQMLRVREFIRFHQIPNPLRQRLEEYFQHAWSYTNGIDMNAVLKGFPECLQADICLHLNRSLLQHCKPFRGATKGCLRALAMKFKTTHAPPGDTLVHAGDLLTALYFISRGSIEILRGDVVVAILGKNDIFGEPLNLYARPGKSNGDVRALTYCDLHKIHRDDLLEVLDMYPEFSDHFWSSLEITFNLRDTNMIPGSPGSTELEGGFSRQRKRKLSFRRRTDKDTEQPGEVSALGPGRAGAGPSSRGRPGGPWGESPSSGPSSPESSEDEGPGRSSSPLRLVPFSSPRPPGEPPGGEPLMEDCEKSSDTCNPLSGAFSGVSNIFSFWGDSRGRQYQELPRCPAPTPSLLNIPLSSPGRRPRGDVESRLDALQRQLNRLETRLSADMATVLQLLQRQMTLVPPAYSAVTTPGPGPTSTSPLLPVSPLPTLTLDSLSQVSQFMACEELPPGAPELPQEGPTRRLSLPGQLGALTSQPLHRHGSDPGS

As to `NS(=O)(=O)NCCNc1nonc1C(=NO)Nc1ccc(F)c(Br)c1` [EPACADOSTAT], the Vd is 0.7 L/kg in series [1] and 1.8 L/kg in [12]. In addition, the half-life is 2.2 h in [2], 3.3 h in series [10] and 2.7 h in series [14]. The CLH was found to be 6.7 mL/min/kg in the series on Liver [3] and 12 mL/min/kg with Liver [15]. The “inhibition (INH)” value (in series [4]; on Cytochrome P450 1A2; at Cytochrome P450 2C8; at Cytochrome P450 2D6; at Cytochrome P450 3A4) was “Not Active” each time. For the same compound, the Activity entry with Mus musculus [5], in the series on Mus musculus [6], in the series on Canis familiaris [7], in the series on Canis familiaris [9] and in the series on Canis familiaris [11] was “Non-Toxic” throughout. In addition, the AUC was 1.3 µM·h in the series with Rattus norvegicus and 15 µM·h in [8]. Moreover, in series [13], the clearance was 13.3 mL/min/kg.
